Assay results from the RNAGym collection of RNA variant scans (doi:10.1002/anie.201605470).

B1: Osa-1-4 twister ribozyme (parent)
chain: CCGCCUAACACUGCCAAUGCCGGUCCCAAGCCCGGAUAAAAGUGGAGGGGGCGG

Variants of: B1
Assay: self-cleavage, relative activity (ratio to wild type); higher = more cleavage; co-transcriptional
Summary of the method: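 A DNA template for a 54-nucleotide Oryza sativa twister ribozyme was synthesised with 97 % wild-type base and 1 % of each other base at the 48 positions downstream of the cleavage site. It was transcribed in vitro for 2 h at 37 °C, allowing co-transcriptional self-cleavage, then reverse-transcribed with a template-switching oligonucleotide, PCR-amplified and deep-sequenced. Cleavage status was scored from reads with or without upstream sequence. Relative activity is fraction cleaved normalised to wild type.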

Variant	self-cleavage
C20A C21G	0.12
C20A C21U	0.86
C20A C21A	0.78
C20A C52G	0.79
C20A C52U	0.82
C20A C52A	0.8
U18A U24C	0.37
U18A U24A	0.25
U18A U24G	0.02
C20A G35C	0.9
C20A G35A	0.88
C20A G35U	0.94
G19C G54A	0.11
G19C G54U	0.4
G19C G54C	0.06
G19U G34U	0.3
G19U G34C	0.2
G19U G34A	0.52
A17U U18C	0.9
A17U U18A	0.89
A17U U18G	0.87
G19U G48A	0.04
G19U G48U	0.04
G19U G48C	0.03

Variant	self-cleavage
G19A U37A	0.88
G19A U37C	1.03
G19A U37G	1
C20A G30U	0.03
C20A G30C	0.04
C20A G30A	0.04
G19A G23U	0.05
G19A G23A	0.12
G19A G23C	0.06
A17U G53U	0.41
A17U G53C	0.12
A17U G53A	0.95
G19C G49C	0.03
G19C G49U	0.04
G19C G49A	0.04
A17U U43C	0.8
A17U U43G	0.57
A17U U43A	0.91
G19C U43C	0.05
G19C U43G	0.07
G19C U43A	0.07
A17U G42C	0.29
A17U G42A	0.17
A17U G42U	0.56

Variant	self-cleavage
G19C G42A	0.05
G19C G42C	0.04
G19C G42U	0.02
G19A U18G	1.01
G19A U18C	0.93
G19A U18A	0.84
G19U G47C	0.04
G19U G47A	0.04
G19U G47U	0.04
G19U G30A	0.05
G19U G30C	0.05
G19U G30U	0.04
C20A G34C	0.26
C20A G34U	0.64
C20A G34A	0.84
G19C G34U	0.07
G19C G34A	0.1
G19C G34C	0.05
A17U G47U	0.45
A17U G47C	0.16
A17U G47A	0.47
A17U G22U	0.63
A17U G22A	1.04
A17U G22C	0.11

Variant	self-cleavage
G19A G30A	0.05
G19A G30C	0.07
G19A G30U	0.06
G19A G54A	0.31
G19A G54U	0.65
G19A G54C	0.24
G19U U12G	0.09
G19U U12C	0.05
G19U U12A	0.07
G19A G34A	0.61
G19A G34U	0.39
G19A G34C	0.25
C20A	0.86
A17U U24A	0.3
A17U U24C	0.44
A17U U24G	0.03
G19A U12C	0.09
G19A U12G	0.13
G19A U12A	0.12
G19C G47A	0.03
G19C G47U	0.04
G19C G47C	0.02
A17U G34C	0.5
A17U G34U	0.78

Variant	self-cleavage
A17U G34A	0.82
C20A C26G	0.08
C20A C26U	0.87
C20A C26A	0.08
A17U G44C	0.98
A17U G44U	0.94
A17U G44A	1
G19C U12G	0.06
G19C U12C	0.04
G19C U12A	0.04
C20A G22C	0.07
C20A G22U	0.53
C20A G22A	0.39
C20A C25U	0.78
C20A C25A	0.19
C20A C25G	0.11
G19C G35A	0.45
G19C G35U	0.42
G19C G35C	0.29
G19U G51U	0.08
G19U G51C	0.07
G19U G51A	0.15
A17U G54C	1
A17U G54U	0.99

Variant	self-cleavage
A17U G54A	0.99
G19A G47C	0.08
G19A G47U	0.07
G19A G47A	0.08
C20A C32U	0.08
C20A C32G	0.05
C20A C32A	0.07
A17U G35U	0.92
A17U G35C	0.86
A17U G35A	0.9
G19U U18A	0.11
G19U U18C	0.36
G19U U18G	0.33
C20A C27G	0.09
C20A C27U	0.31
C20A C27A	0.34
A17U G50U	1.02
A17U G50A	0.69
A17U G50C	1.02
U18A U37G	0.93
U18A U37A	0.63
U18A U37C	0.98
G19U G53A	0.1
G19U G53U	0.09

Variant	self-cleavage
G19U G53C	0.06
G19A G22C	0.05
G19A G22A	0.35
G19A G22U	0.12
G19U U43G	0.09
G19U U43A	0.11
G19U U43C	0.07
G19A U43G	0.12
G19A U43A	0.23
G19A U43C	0.12
G19C G23C	0.02
G19C G23U	0.04
G19C G23A	0.04
G19U G22C	0.05
G19U G22A	0.32
G19U G22U	0.12
A17U U12A	0.94
A17U U12C	0.58
A17U U12G	0.44
A17U G49A	0.25
A17U G49U	0.22
A17U G49C	0.08
G19C G44U	0.07
